Results from different studies.
KCNH2: Voltage-gated inwardly rectifying potassium channel KCNH2 (KCNH2, Homo sapiens, UniProt Q12809)

`COc1nc(-c2cccc(-c3ccccc3)c2C)ccc1CNCCNC(=O)CCCCCCCCCCC(=O)N1CCN(CCNC(=O)c2cc3c(=O)n4cccc(C)c4nc3n(CCc3cccs3)c2=N)CC1` gave an MRT(0-inf) of 13.6 h (male Sprague-Dawley rat, plasma; oral, 40 mg/kg).
`C[C@H]1Oc2cc(cnc2N)-c2c(nn(C)c2C#N)CN(C)C(=O)c2ccc(F)cc21` has an MRT(0-t) of 11.9 h (male Sprague-Dawley rat, plasma; oral, 50 mg/kg, single dose).
With `COc1cccc(OC)c1-c1cc(C(=O)NC2(C(=O)O)C3CC4CC(C3)CC2C4)nn1-c1ccc(C(=O)N(C)CCCN(C)CCCN(C)C(=O)CN2CCN(CC(=O)[O-])CCN(CC(=O)[O-])CCN(CC(=O)[O-])CC2)cc1C(C)C.[177Lu+3]` (stereo not shown) the tracer uptake was 0.28 %ID/g (HT-29; pancreas; 7 days, tumour-bearing).
For `N[C@H]1C(O)O[C@H](CO)[C@@H](O)[C@@H]1O` (stereo partly shown), the viability was 102% (Caco-2; cell growth or viability, CCK-8; 10 mM).
With `CCOC(=O)C1=C(CN2CCC[C@@H]2C(=O)Nc2ccc(B(O)O)cc2)NC(c2nccs2)=N[C@H]1c1ccc(F)cc1Br` the inhibition was 31.8% (KCNH2; ion current, inhibitor, patch clamp; HEK293; 3 µM, pH 7.4).
The Tmax of `O=C(COc1ccc(Cl)cc1)NC12CC(c3nnc([C@H]4C[C@@H](OC(F)(F)F)C4)o3)(C1)C2` is reported as 24 h (human, plasma; oral, 100 mg, single dose, fasted, healthy volunteers).
`COc1ccc2c(c1)CN(C(=O)CCN1CCC(Cc3ccccc3)CC1)CC[S@@+]2[O-]` gave a Tmax of 0 h (male human, plasma; intravenous, 0.01 mg/kg, healthy volunteers).
With `CC(=O)N1CCC(C(=O)N2CCN3C(=O)c4cc(-c5ccccc5)ccc4NC(=O)C3C2)CC1` (stereo not shown) the inhibition was 2.6% (KCNH2; ion current, inhibitor, patch clamp; HEK293; 0.1 µM).
For `CC(C)n1cc(C#N)c2cc(-n3cc(C(=O)O)cn3)ccc21`, the Tmax was 4.01 h (human, plasma; oral, 300 mg, single dose, fasted, healthy volunteers).
`CN1C[C@H](COc2nccc3c(NCc4ccco4)cc(Cl)nc23)OC1=O` has an inhibition of 21.4% (KCNH2; ion current, inhibitor; HEK293; 10 µM).
